According to ChEMBL document CHEMBL1126584 (J Med Chem, 1993):

Target: T1, D(2) dopamine receptor (Rattus norvegicus, UniProt P61169)
Assay: Binding affinity against D2 receptor in rat corpus striatum using [3H]sulpiride as the radioligand
Type: tissue-based
Procedure, shortened: (§1)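 Fresh rat striatum homogenised in 50 mM Tris-HCl pH 7.5, pellet resuspended in buffer with 100 mM NaCl to 3.75 mg wet weight/mL. Incubated with 3 nM [3H]sulpiride for 60 min at 25 °C, in triplicate; 10 μM haloperidol defined nonspecific binding. Filtration on polyethyleneimine-treated filters; IC50 from concentration-response curves converted to Ki by Cheng-Prusoff; mean of at least three determinations.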

T1 sequence (P61169 whole entry): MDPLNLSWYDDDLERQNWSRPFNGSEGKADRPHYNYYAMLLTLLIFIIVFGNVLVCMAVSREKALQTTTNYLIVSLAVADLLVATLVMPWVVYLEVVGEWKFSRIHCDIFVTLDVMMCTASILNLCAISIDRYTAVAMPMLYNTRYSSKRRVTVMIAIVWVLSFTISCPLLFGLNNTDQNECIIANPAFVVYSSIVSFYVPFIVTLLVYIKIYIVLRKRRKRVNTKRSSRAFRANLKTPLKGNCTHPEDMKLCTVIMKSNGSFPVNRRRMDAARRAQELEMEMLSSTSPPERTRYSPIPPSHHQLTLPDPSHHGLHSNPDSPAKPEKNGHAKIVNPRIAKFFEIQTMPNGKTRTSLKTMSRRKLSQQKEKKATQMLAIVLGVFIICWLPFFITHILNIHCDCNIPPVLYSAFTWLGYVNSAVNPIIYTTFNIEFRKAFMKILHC

Structure (SMILES) | Ki
c1ccc2c3c([nH]c2c1)CC1CCC3N1CCCCc1nccs1 (stereo not drawn) | 2.23 µM
CCCN1C2CCC1c1c([nH]c3ccccc13)C2 (stereo not drawn) | 11.2 µM
c1coc(CCCCN2C3CCC2c2c([nH]c4ccccc24)C3)c1 (single isomer, unassigned; (-)) | 3.15 µM
O=C(CCCN1C2CCC1c1c([nH]c3ccccc13)C2)c1ccc(F)cc1 (stereo not drawn) | 0.27 µM
c1csc(CCCCN2C3CCC2c2c([nH]c4ccccc24)C3)c1 (stereo not drawn) | 0.62 µM
c1ccc2c(c1)CN(CCN1C3CCC1c1c([nH]c4ccccc14)C3)C2 (stereo not drawn) | 2 µM
c1coc(CCCCN2C3CCC2c2c([nH]c4ccccc24)C3)c1 (single isomer, unassigned; (+)) | 0.33 µM
c1ccc(-n2c3c(c4ccccc42)C2CCC(C3)N2)cc1 (stereo not drawn) | 10 µM
CN(CCN1C2CCC1c1c([nH]c3ccccc13)C2)C(=O)Cc1ccc(Cl)c(Cl)c1 (stereo not drawn) | 3.79 µM
c1ccc(CCCCN2C3CCC2c2c([nH]c4ccccc24)C3)cc1 (stereo not drawn) | 0.733 µM
c1coc(CCCCN2C3CCC2c2c([nH]c4ccccc24)C3)c1 (stereo in doubt; 40) | 1.27 µM
c1ccc(CCCCN2C3CCC2c2c(n(-c4ccccc4)c4ccccc24)C3)cc1 (stereo not drawn) | 1.57 µM
Fc1ccc2[nH]c3c(c2c1)C1CCC(C3)N1Cc1ccccc1 (stereo not drawn) | 2.42 µM
O=C1CC2(CCCC2)CC(=O)N1CCCCN1C2CCC1c1c([nH]c3ccccc13)C2 (stereo not drawn) | 3 µM
c1coc(CCCCN2C3CCC2c2c([nH]c4ccccc24)C3)c1 (racemic) | 1.27 µM
CC/C=C/N1C2CCC1c1c([nH]c3ccccc13)C2 (stereo not drawn) | 0.71 µM
CCN1C2CCC1c1c([nH]c3ccccc13)C2 (stereo not drawn) | > 10 µM

Target: T1, D(2) dopamine receptor
Assay: Compound was tested for binding affinity against D2 receptor in rat corpus striatum, using [3H]sulpiride as the radioligand
Type: tissue-based
Procedure, shortened: as §1

Structure (SMILES) | Ki
c1ccc2c3c([nH]c2c1)CC1CCC3N1 (stereo not drawn) | > 100 µM
